Data published in article PMC10734015 (ACS Omega, 2023).
Values after ≈ are worked out from the molar mass of the structure shown. Where two headings read alike, the source gives them in different places.

Legend:
[1] = system: anti-mitragynine antibody; assay: Cross-reactivity study by CI-ELISA; format: binding, rabbit; settings: for IC50 values: CI-ELISA, compounds at 0.001–50.0 μg/mL, 4PL fit; for cross-reactivity (%): calculated from IC50 values relative to mitragynine (eq 3)
How it was run: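 Plates coated overnight (16 h) at 4 °C with mitragynine-OVA at 0.25 μg/mL in PBS pH 7.4, washed three times in PBS, then blocked with 5% (w/v) skimmed blocker. Rabbit polyclonal IgG raised against C22-MG-cBSA was used at 1/1000 v/v in 0.05% Tween 20 and pre-incubated with test compound before transfer to wells. Detection used goat anti-rabbit-HRP at 1/2500 v/v.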

[2] = ELISA with pre-incubation (inhibition method); cited from earlier work
[3] = ELISA with pre-incubation (inhibition method); cited from earlier work; remark: listed apart in the source

Row | Compound | IC50 values [1] | cross-reactivity (%) [1] [%] | IC50 [2] [µg/mL] | IC50 [3] [µg/mL]
1 | corynantheidine | 1.854 | 10.08 |  | 
2 | COC(=O)[C@H]1[C@H]2C[C@@H]3c4[nH]c5cc(OC)ccc5c4CCN3C[C@H]2C[C@@H](OC(=O)c2cc(OC)c(OC)c(OC)c2)[C@@H]1OC [reserpine] | 9.889 | 1.89 |  | 
3 | CN(C)CCCN1c2ccccc2Sc2ccc(Cl)cc21 [chlorpromazine] |  |  | 0.00058 (≈ 0.00182 µM) | 
4 | COC(=O)C1=CO[C@@H](C)[C@@H]2CN3CCc4c([nH]c5ccc(OC)cc45)[C@@H]3C[C@H]12 [aricine] | 9.819 | 1.90 |  | 
5 | CC1(C)C(C(=O)OC(C#N)c2cccc(Oc3ccccc3)c2)C1(C)C (centres unmarked) [fenpropathrin] |  |  |  | 0.34 (≈ 0.973 µM)
